Measurements published in ChEMBL document CHEMBL3259693, “Multitarget drug discovery for tuberculosis and other infectious diseases” (J Med Chem, 2014).
Values after ≈ are worked out from the molar mass of the structure shown. Active and inactive are the calls of the source. No cut-off for these calls is given here.

Experiments:
[1] = Inhibition of Mycobacterium tuberculosis MenA
[2] = test system: Mycobacterium tuberculosis; assay: Antimicrobial activity against Mycobacterium tuberculosis H37Rv; assay type: functional
[3] = test system: Mycobacterium tuberculosis; assay: microbe, parasite or virus in culture; assay type: functional; conditions: ATCC 27294
[4] = test system: Mycolicibacterium smegmatis; assay: microbe, parasite or virus in culture; assay type: functional; conditions: ATCC 700084
Bacillus subtilis = assay: Antimicrobial activity against Bacillus subtilis subsp. subtilis ATCC 6051 after 12 to 16 hrs by microbroth dilution method; assay type: functional, organism-based
Escherichia coli [5] = assay: microbe, parasite or virus in culture; assay type: functional, organism-based; conditions: ATCC 29425, 3 h
Saccharomyces cerevisiae = assay: Antimicrobial activity against Saccharomyces cerevisiae ATCC 208352 after 48 hrs by microbroth dilution method; assay type: functional, organism-based; conditions: ATCC 208352, 48 h
Candida albicans = assay: Antimicrobial activity against Candida albicans CAI-4; assay type: functional, organism-based
Plasmodium falciparum = assay: Antimicrobial activity against Plasmodium falciparum 3D7 by intraerythrocytic assay; assay type: functional, organism-based
MCF7 = assay: Cytotoxicity against human MCF7 cells assessed as growth inhibition by MTT assay; assay type: cell-based
[6] = Therapeutic index, ratio of IC50 for human MCF7 cells to IC50 for Plasmodium falciparum 3D7; assay type: cell-based; conditions: MCF7 cells versus Plasmodium falciparum 3D7, read-out: Ratio IC50
Escherichia coli [7] = assay: Ratio of IC50 for Escherichia coli ATCC 29425 in presence of 10% fetal bovine serum to IC50 for Escherichia coli ATCC 29425; assay type: functional
Outline: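 E. coli broth microdilution in LB. Culture was grown to OD600 ~0.4, diluted 500-fold, and exposed to compound from 0.3 mM, 2× serially diluted to 292 nM. Plates ran 3 h at 37 °C with or without 10% FBS. Viability was read by MTT at 570 nm, and IC50 was obtained by non-linear regression.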

[8] = Inhibition of Mycobacterium tuberculosis cis-farnesyl diphosphate synthase
[9] = Inhibition of Mycobacterium tuberculosis cis-decaprenyl diphosphate synthase
[10] = Inhibition of Plasmodium vivax geranylgeranyl diphosphate synthase
[11] = Inhibition of Staphylococcus aureus undecaprenyl diphosphate synthase
[12] = Inhibition of Escherichia coli undecaprenyl diphosphate synthase
[13] = Inhibition of Staphylococcus aureus farnesyl diphosphate synthase
[14] = biological target: T1, Geranylgeranyl pyrophosphate synthase (Homo sapiens, UniProt O95749); assay: Inhibition of human geranylgeranyl diphosphate synthase
T1 sequence (O95749 whole entry): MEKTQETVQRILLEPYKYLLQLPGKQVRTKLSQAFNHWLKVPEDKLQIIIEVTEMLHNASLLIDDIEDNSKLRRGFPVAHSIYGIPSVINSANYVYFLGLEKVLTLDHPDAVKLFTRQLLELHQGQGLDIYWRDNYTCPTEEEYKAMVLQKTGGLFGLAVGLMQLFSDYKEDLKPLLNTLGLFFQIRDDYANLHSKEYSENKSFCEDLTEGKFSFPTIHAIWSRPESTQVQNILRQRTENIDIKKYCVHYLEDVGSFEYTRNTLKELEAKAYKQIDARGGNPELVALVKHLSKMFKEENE

[15] = biological target: T2, 4,4'-diapophytoene synthase (Staphylococcus aureus, UniProt A9JQL9); assay: Inhibition of Staphylococcus aureus CrtM
T2 sequence (A9JQL9 whole entry): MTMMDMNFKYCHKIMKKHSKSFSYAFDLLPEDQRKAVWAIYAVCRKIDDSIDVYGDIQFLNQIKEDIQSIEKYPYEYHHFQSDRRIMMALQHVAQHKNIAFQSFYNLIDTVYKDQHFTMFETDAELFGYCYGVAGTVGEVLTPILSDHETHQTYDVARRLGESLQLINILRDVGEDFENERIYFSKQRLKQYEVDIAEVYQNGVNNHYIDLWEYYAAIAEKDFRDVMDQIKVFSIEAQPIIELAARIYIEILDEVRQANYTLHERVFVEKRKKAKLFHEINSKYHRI

Squalene synthase = biological target: T3, Squalene synthase (Homo sapiens, UniProt P37268); assay: Inhibition of human SQS
T3 sequence (P37268 whole entry): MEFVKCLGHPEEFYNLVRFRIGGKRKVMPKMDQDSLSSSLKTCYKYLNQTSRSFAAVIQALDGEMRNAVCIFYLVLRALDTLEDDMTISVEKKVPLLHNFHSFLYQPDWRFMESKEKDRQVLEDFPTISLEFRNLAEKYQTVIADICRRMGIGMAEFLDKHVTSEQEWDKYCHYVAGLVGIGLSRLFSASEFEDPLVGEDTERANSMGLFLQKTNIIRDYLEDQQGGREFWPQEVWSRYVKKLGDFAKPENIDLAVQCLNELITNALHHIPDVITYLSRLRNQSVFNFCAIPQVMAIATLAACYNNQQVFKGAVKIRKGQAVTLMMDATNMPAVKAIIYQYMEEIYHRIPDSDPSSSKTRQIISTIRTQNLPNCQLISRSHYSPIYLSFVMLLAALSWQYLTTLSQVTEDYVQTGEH

[16] = Inhibition of Mycobacterium smegmatis MenA; set-up: species or system Mycolicibacterium smegmatis
[17] = Inhibition of Mycobacterium smegmatis MenG using radiolabeled S-adenosylmethionine as substrate after 1 hr by liquid scintillation counting analysis; set-up: species or system Mycolicibacterium smegmatis
[18] = test system: Mycolicibacterium smegmatis; assay: Inhibition of respiration in Mycobacterium smegmatis after 5 mins by methylene blue reduction assay in presence of NADH; assay type: functional, organism-based
[19] = test system: Mycolicibacterium smegmatis; assay: Disruption of membrane potential in Mycobacterium smegmatis by DisC3(5) probe-based fluorescence spectrophotometry; assay type: functional, organism-based
[20] = Inhibition of Escherichia coli N-terminal strep-tagged MenA expressed in Escherichia coli C43 (DE3) assessed as demethylmenaquinone-3 formation after 30 mins by HPLC analysis
Escherichia coli [21] = assay: Induction of collapse in deltapH in Escherichia coli inverted membrane vesicles by 31P NMR spectroscopy; assay type: functional, organism-based
[22] = test system: Mycobacterium tuberculosis; assay: Antimicrobial activity against Mycobacterium tuberculosis H37Rv incubated for 7 days measured after 28 days by resazurin microplate reduction assay; assay type: functional
Outline: (§1)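 Resazurin microplate reduction assay (REMA) on actively growing M. tuberculosis H37Rv. Drug tested from 10 ng/mL to 10 μg/mL. Medium was supplemented with 0, 10, 100 or 1000 μM menaquinone-4 (MK-4) to test quinone rescue. Activity was read as loss of resazurin reduction to fluorescent resorufin, giving an MIC.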

[23] = test system: Mycobacterium tuberculosis; assay: Antimicrobial activity against nonreplicating streptomycin-starved Mycobacterium tuberculosis 18b at 1 ug/ml incubated for 7 days measured after 28 days by resazurin microplate reduction assay; assay type: functional
[24] = test system: Mycobacterium tuberculosis; assay: Antimicrobial activity against Mycobacterium tuberculosis H37Rv incubated for 7 days measured after 28 days by resazurin microplate reduction assay in presence of MK-4; assay type: functional; outline: as §1
[25] = Inhibition of Mycobacterium smegmatis malate dehydrogenase using malate as substrate by MTT assay; set-up: species or system Mycolicibacterium smegmatis
Outline: (§2)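 M. smegmatis membrane preparation with 5 mM KCN. Dehydrogenase activity was followed as MTT reduction at 570 nm after adding substrate: NADH (Complex I plus NDH-2), deamino-NADH (Complex I only), succinate, malate or lactate. IC50 values were derived from these rates.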

[26] = Therapeutic index, ratio of IC50 for human MCF7 cells to MIC for Mycobacterium tuberculosis ATCC 27294; assay type: cell-based; conditions: MCF7 cells versus Mycobacterium tuberculosis ATCC 27294, read-out: TI
[27] = Inhibition of Mycobacterium smegmatis electron transport protein complex 1 using NADH as substrate by MTT assay; set-up: species or system Mycolicibacterium smegmatis; outline: as §2
[28] = Inhibition of Mycobacterium smegmatis NADH dehydrogenase using […] by MTT assay; set-up: species or system Mycolicibacterium smegmatis; outline: as §2
[29] = Inhibition of Mycobacterium smegmatis electron transport protein complex 1 using deamino-NADH as substrate by MTT assay; set-up: species or system Mycolicibacterium smegmatis; outline: as §2
[30] = Inhibition of Mycobacterium smegmatis succinate dehydrogenase using succinate as substrate by MTT assay; set-up: species or system Mycolicibacterium smegmatis; outline: as §2
[31] = Inhibition of Mycobacterium smegmatis lactate dehydrogenase using lactate as substrate by MTT assay; set-up: species or system Mycolicibacterium smegmatis; outline: as §2
[32] = test system: Mycolicibacterium smegmatis; assay: Induction of collapse in deltapH in Mycobacterium smegmatis inverted membrane vesicles at 30 to 150 uM by 31P NMR spectroscopy; assay type: functional

CC(C)=CCC/C(C)=C/CNCCNC1C2CC3CC(C2)CC1C3 (centres undefined) [SQ109]
IC50 [1]: 9 µM | MIC [2]: 0.7 µM (≈ 0.231 µg/mL) | MIC [3]: 0.3 µM (≈ 0.0992 µg/mL) | MIC [4]: 9.4 µM (≈ 3.11 µg/mL) | IC50 (Bacillus subtilis): 23 µM | IC50 (Escherichia coli [5]): 8.5 µM | IC50 (Saccharomyces cerevisiae): 3.3 µM | IC50 (Candida albicans): 10 µM | IC50 (Plasmodium falciparum): 3 µM | IC50 (MCF7): 18 µM | selectivity ratio [6]: 18 | Ratio IC50 (Escherichia coli [7]): 1.6 | IC50 [8]: ≥ 50 µM | IC50 [9]: ≥ 50 µM | IC50 [10]: ≥ 50 µM | IC50 [11]: ≥ 50 µM | IC50 [12]: ≥ 50 µM | IC50 [13]: ≥ 50 µM | IC50 [14]: 4.5 µM | IC50 [15]: 100 µM | IC50 (Squalene synthase): 100 µM | IC50 [16]: 4.8 µM | IC50 [17]: 13 µM | IC50 [18]: 58 µM | EC50 [19]: 20 µg/mL (≈ 60.5 µM) | IC50 [19]: 55 µM | IC50 [20]: 3.3 µM | IC50 (Escherichia coli [21]): 0.8 µM | MIC [22]: 0.15 µg/mL (≈ 0.454 µM) | MIC [23]: 1 µg/mL (≈ 3.03 µM) | MIC [24]: 1 µg/mL | IC50 [25]: 10 µg/mL (≈ 30.3 µM) | selectivity ratio [26]: 120 | IC50 [27]: 30 µg/mL (≈ 90.8 µM) | IC50 [28]: 30 µg/mL (≈ 90.8 µM) | IC50 [29]: 30 µg/mL (≈ 90.8 µM) | IC50 [30]: 30 µg/mL (≈ 90.8 µM) | IC50 [31]: 30 µg/mL (≈ 90.8 µM) | Activity [32]: Active
